Laboratory results as given in ChEMBL document CHEMBL4689842, “EUbOPEN Chemogenomics Library wave 1” (2021).
“And” between values parts separate entries of the source, which are not always exact repeats. Equal entries are not always repeated.

System: U2OS
Experiment: Multiplex assay against U2OS
Assay type: toxicity, cell-based
Conditions: human
Summary of the method: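 Tubulin, mitochondrial-mass and membrane-permeability phenotypes are per cents of healthy-nucleus cells. Cells were gated by CellPathfinder machine learning into Hoechst high-intensity objects or normal cells, normal cells into healthy, pyknosed or fragmented nuclei, and pyknosed cells into mitotic or apoptotic. Before that, live cells stained at seeding with Hoechst33342, BioTracker Green Microtubule Cytoskeleton Dye, MitoTracker Red and Annexin V Alexa Fluor 680 were imaged on a CQ1 microscope at 37°C and 5% CO2 after compound addition.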

[1] = 12 h, 10 µM, compound concentration 10 uM, replicate 1
[2] = 12 h, 10 µM, compound concentration 10 uM, replicate 2
[3] = 24 h, 10 µM, compound concentration 10 uM, replicate 1
[4] = 24 h, 10 µM, compound concentration 10 uM, replicate 2
[5] = 12 h, 1 µM, compound concentration 1 uM, replicate 1
[6] = 12 h, 1 µM, compound concentration 1 uM, replicate 2
[7] = 24 h, 1 µM, compound concentration 1 uM, replicate 1
[8] = 24 h, 1 µM, compound concentration 1 uM, replicate 2

CN(c1ccccc1CNc1nc(Nc2ccc3c(c2)CC(=O)N3)ncc1C(F)(F)F)S(C)(=O)=O
Population Apoptotic (%) [1]: 40% and 75%
Population Healthy Nuclei (%) [1]: 44% and 89%
Population Hoechst High Intensity Objects (%) [1]: 7% and 4%
Population Mitochondria Different-Phenotype (%) [1]: 30% and 26%
Population Mitotic Cells (%) [1]: 59% and 25%
Population Normal (%) [1]: 92% and 95%
Population Tubulin-Different-Phenotype (%) [1]: 72% and 24%
Total Cell Count [1]: 122 and 100
Population Apoptotic (%) [2]: 91% and 33%
Population Fragmented Nuclei (%) [2]: 23% and 11%
Population Healthy Nuclei (%) [2]: 59% and 85%
Population Hoechst High Intensity Objects (%) [2]: 17% and 6%
Population Membrane Permeable-Phenotype (%) [2]: 27% and 12%
Population Mitochondria Different-Phenotype (%) [2]: 37% and 32%
Population Normal (%) [2]: 82% and 93%
Population Tubulin-Different-Phenotype (%) [2]: 55% and 32%
Total Cell Count [2]: 116 and 91
Population Fragmented Nuclei (%) [3]: 16%
Population Healthy Nuclei (%) [3]: 56% and 83%
Population Mitochondria Different-Phenotype (%) [3]: 57% and 45%
Population Normal (%) [3]: 81% and 96%
Population Tubulin-Different-Phenotype (%) [3]: 72% and 37%
Total Cell Count [3]: 125 and 100
Population Apoptotic (%) [4]: 59% and 30%
Population Fragmented Nuclei (%) [4]: 13% and 10%
Population Healthy Nuclei (%) [4]: 53% and 78%
Population Hoechst High Intensity Objects (%) [4]: 19% and 8%
Population Mitochondria Different-Phenotype (%) [4]: 51% and 52%
Population Mitotic Cells (%) [4]: 40% and 69%
Population Normal (%) [4]: 80% and 91%
Population Tubulin-Different-Phenotype (%) [4]: 48% and 38%
Total Cell Count [4]: 130 and 91

C=CC(=O)Nc1cccc(Sc2nc(Nc3ccc(N4CCN(C)CC4)cc3)ncc2Cl)c1
Population Apoptotic (%) [5]: 99%
Population Fragmented Nuclei (%) [5]: 5%
Population Healthy Nuclei (%) [5]: 3%
Population Hoechst High Intensity Objects (%) [5]: 10%
Population Membrane Permeable-Phenotype (%) [5]: 100%
Population Mitochondria Different-Phenotype (%) [5]: 100%
Population Mitotic Cells (%) [5]: 0%
Population Normal (%) [5]: 89%
Population Pyknosed Nuclei (%) [5]: 91%
Population Tubulin-Different-Phenotype (%) [5]: 100%
Total Cell Count [5]: 197
Population Apoptotic (%) [6]: 95%
Population Fragmented Nuclei (%) [6]: 16%
Population Healthy Nuclei (%) [6]: 11%
Population Hoechst High Intensity Objects (%) [6]: 14%
Population Mitotic Cells (%) [6]: 5%
Population Normal (%) [6]: 85%
Population Pyknosed Nuclei (%) [6]: 71%
Total Cell Count [6]: 119
Population Apoptotic (%) [1]: 28%
Population Fragmented Nuclei (%) [1]: 5%
Population Healthy Nuclei (%) [1]: 83%
Population Hoechst High Intensity Objects (%) [1]: 1%
Population Membrane Permeable-Phenotype (%) [1]: 32%
Population Mitochondria Different-Phenotype (%) [1]: 11%
Population Mitotic Cells (%) [1]: 71%
Population Normal (%) [1]: 98%
Population Pyknosed Nuclei (%) [1]: 10%
Population Tubulin-Different-Phenotype (%) [1]: 25%
Total Cell Count [1]: 175
Population Apoptotic (%) [2]: 44%
Population Fragmented Nuclei (%) [2]: 8%
Population Healthy Nuclei (%) [2]: 82%
Population Hoechst High Intensity Objects (%) [2]: 14%
Population Membrane Permeable-Phenotype (%) [2]: 25%
Population Mitochondria Different-Phenotype (%) [2]: 10%
Population Mitotic Cells (%) [2]: 55%
Population Normal (%) [2]: 85%
Population Pyknosed Nuclei (%) [2]: 8%
Population Tubulin-Different-Phenotype (%) [2]: 33%
Total Cell Count [2]: 115
Population Apoptotic (%) [7]: 96%
Population Fragmented Nuclei (%) [7]: 10%
Population Hoechst High Intensity Objects (%) [7]: 7%
Population Mitochondria Different-Phenotype (%) [7]: 96%
Population Mitotic Cells (%) [7]: 3%
Population Normal (%) [7]: 92%
Population Pyknosed Nuclei (%) [7]: 50%
Total Cell Count [7]: 237
Population Apoptotic (%) [8]: 100%
Population Fragmented Nuclei (%) [8]: 21%
Population Healthy Nuclei (%) [8]: 38%
Population Hoechst High Intensity Objects (%) [8]: 15%
Population Membrane Permeable-Phenotype (%) [8]: 100%
Population Mitochondria Different-Phenotype (%) [8]: 100%
Population Mitotic Cells (%) [8]: 0%
Population Normal (%) [8]: 84%
Population Pyknosed Nuclei (%) [8]: 40%
Population Tubulin-Different-Phenotype (%) [8]: 100%
Total Cell Count [8]: 127
Population Apoptotic (%) [3]: 42%
Population Fragmented Nuclei (%) [3]: 6%
Population Healthy Nuclei (%) [3]: 82%
Population Hoechst High Intensity Objects (%) [3]: 1%
Population Membrane Permeable-Phenotype (%) [3]: 24%
Population Mitochondria Different-Phenotype (%) [3]: 13%
Population Mitotic Cells (%) [3]: 57%
Population Normal (%) [3]: 98%
Population Pyknosed Nuclei (%) [3]: 11%
Population Tubulin-Different-Phenotype (%) [3]: 18%
Total Cell Count [3]: 158
Population Apoptotic (%) [4]: 72%
Population Fragmented Nuclei (%) [4]: 7%
Population Hoechst High Intensity Objects (%) [4]: 12%
Population Membrane Permeable-Phenotype (%) [4]: 23%
Population Mitochondria Different-Phenotype (%) [4]: 15%
Population Mitotic Cells (%) [4]: 27%
Population Normal (%) [4]: 87%
Population Pyknosed Nuclei (%) [4]: 9%
Population Tubulin-Different-Phenotype (%) [4]: 22%
Total Cell Count [4]: 103
